Columns and labels:
in vitro = settings: rat, microsomes
[1] = biological target: T1, 5-hydroxytryptamine receptor 6 (Homo sapiens, UniProt P50406); assay: Antagonist activity at human 5HT6 receptor expressed in HEK293 cells assessed as inhibition of 5-CT induced cAMP production measured after 30 mins by TR-FRET assay; assay type: functional, cell-based
[2] = biological target: T1, 5-hydroxytryptamine receptor 6; assay: Displacement of [3H]LSD from human 5HT6 receptor expressed in HEK293 cells measured after 1 hr by liquid scintillation counter method; assay type: cell-based
Cytochrome P450 3A4 = Cytochrome P450 3A4 (Homo sapiens, UniProt P08684); assay: Inhibition of human recombinant CYP3A4 expressed in Escherichia coli at […] using luciferin PFBE as substrate preincubated for 5 mins followed by NADPH addition measured after 30 mins by P450-Glo luminescence assay; assay type: ADME; settings: recombinant enzyme, 0.5 h
[3] = biological target: 5-hydroxytryptamine receptor 2A (Homo sapiens, UniProt P28223); assay: Displacement of [3H]ketanserin from human 5HT2A receptor expressed in CHOK1 cells incubated for 1 hr by liquid scintillation counter method; assay type: cell-based; settings: read-out: Ki
Cytochrome P450 2D6 = Cytochrome P450 2D6 (Homo sapiens, UniProt P10635); assay: Inhibition of human recombinant CYP2D6 expressed in Escherichia coli at 6.4 uM using luciferin ME-EGE as substrate preincubated for 5 mins followed by NADPH addition measured after 45 mins by P450-Glo luminescence assay; assay type: ADME; settings: recombinant enzyme, 0.75 h
Method in brief: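 P450-Glo luminescent assays: enzyme, proluciferin and compound (final 0.01–25 μM) preincubated 5 min, reaction started with NADPH regeneration system; incubated at room temperature 30 min (CYP3A4) or 45 min (CYP2D6).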

[4] = biological target: T2, Alpha-1A adrenergic receptor (Rattus norvegicus) (UniProt P43140); assay: Displacement of [3H] prazosin from rat alpha 1A adrenergic receptor at 10^-6 M measured after 60 mins by scintillation counter method relative to control
T2 sequence (whole entry): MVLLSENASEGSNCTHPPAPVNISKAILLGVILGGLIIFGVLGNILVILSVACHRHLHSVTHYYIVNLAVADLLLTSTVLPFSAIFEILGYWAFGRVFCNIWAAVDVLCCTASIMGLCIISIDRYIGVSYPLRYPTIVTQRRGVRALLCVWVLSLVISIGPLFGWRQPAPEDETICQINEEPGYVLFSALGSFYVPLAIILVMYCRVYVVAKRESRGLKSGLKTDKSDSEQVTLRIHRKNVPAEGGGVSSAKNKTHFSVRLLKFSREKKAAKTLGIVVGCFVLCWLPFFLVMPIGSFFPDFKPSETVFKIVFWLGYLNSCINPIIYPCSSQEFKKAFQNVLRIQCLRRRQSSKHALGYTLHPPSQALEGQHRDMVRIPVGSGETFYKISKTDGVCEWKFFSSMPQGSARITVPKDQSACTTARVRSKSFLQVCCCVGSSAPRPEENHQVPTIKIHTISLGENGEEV

hERG (KCNH2) = hERG (KCNH2) (Homo sapiens, UniProt Q12809); assay: Displacement of [3H] dofetilide from human recombinant ERG at 10^-6 M measured after 60 mins by scintillation counting method relative to control; settings: probe [3H]dofetilide
[5] = Mutagenicity in Salmonella typhimurium TA100 at up to 10 uM measured after 90 mins by Ames test; assay type: toxicity; settings: salmonella enterica subsp. enterica serovar typhimurium
Method in brief: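 Ames microplate fluctuation with S. typhimurium TA100; bacteria exposed to 1 and 10 μM compound 90 min at 37°C in limited-histidine medium, then distributed into histidine-free indicator medium, 72 h at 37°C. Revertant growth scored by colour change (absorbance 420 nm); NQNO 0.5 μM positive control; alert at ≥2.0-fold over baseline and binomial B ≥0.99.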

HepG2 = assay: Cytotoxicity against human HepG2 cells assessed as cell membrane damage measured after 24 hrs by Toxilight assay; assay type: cell-based; settings: HepG2, 24 h
Method in brief: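 HepG2 cells seeded at 2x10^4 per well in DMEM with 10% FBS, grown 24 h (37°C, 5% CO2), then exposed 24 h to 1, 10, 50 and 100 μM compound. Viability read with PrestoBlue (fluorescence); membrane damage by ToxiLight (luminescence).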

[6] = biological target: 5-hydroxytryptamine receptor 2B (Homo sapiens) (UniProt P41595); assay: Antagonist activity at human recombinant 5HT2B receptor expressed in CHOK1 cells at 10^-6 M measured after 30 mins by HTRF assay relative to control; assay type: cell-based; parameters: scale not given: the % may be the effect or the level left
[7] = biological target: Histamine H1 receptor (Homo sapiens) (UniProt P35367); assay: Antagonist activity at human recombinant H1 histamine receptor at 10^-5 M relative to control; parameters: scale not given: the % may be the effect or the level left
Chain of Histamine H1 receptor (Homo sapiens) (P35367 whole entry): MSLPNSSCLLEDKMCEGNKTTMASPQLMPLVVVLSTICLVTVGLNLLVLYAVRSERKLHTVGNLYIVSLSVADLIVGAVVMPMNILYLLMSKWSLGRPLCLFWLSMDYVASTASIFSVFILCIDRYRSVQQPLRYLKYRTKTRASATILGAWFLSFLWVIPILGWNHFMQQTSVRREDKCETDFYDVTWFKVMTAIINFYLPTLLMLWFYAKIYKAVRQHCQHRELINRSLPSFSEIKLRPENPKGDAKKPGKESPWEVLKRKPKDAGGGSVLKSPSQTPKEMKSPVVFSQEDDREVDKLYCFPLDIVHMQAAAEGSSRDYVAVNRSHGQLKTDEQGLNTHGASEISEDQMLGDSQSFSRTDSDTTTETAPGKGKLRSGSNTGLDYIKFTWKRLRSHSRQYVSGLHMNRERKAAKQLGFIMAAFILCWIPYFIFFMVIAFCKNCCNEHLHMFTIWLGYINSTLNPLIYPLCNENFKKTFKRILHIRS

T1 sequence (P50406 whole entry): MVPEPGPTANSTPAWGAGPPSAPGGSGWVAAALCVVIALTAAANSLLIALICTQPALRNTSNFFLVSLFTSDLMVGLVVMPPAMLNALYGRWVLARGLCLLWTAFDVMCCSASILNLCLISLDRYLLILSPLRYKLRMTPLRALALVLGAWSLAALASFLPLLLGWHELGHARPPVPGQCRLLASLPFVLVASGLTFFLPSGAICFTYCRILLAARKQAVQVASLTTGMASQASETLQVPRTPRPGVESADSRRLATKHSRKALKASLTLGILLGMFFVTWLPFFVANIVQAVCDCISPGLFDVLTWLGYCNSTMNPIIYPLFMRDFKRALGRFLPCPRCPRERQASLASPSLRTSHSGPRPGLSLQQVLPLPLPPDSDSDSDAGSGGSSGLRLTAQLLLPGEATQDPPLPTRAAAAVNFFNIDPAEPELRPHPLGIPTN
Chain of 5-hydroxytryptamine receptor 2A (P28223 whole entry): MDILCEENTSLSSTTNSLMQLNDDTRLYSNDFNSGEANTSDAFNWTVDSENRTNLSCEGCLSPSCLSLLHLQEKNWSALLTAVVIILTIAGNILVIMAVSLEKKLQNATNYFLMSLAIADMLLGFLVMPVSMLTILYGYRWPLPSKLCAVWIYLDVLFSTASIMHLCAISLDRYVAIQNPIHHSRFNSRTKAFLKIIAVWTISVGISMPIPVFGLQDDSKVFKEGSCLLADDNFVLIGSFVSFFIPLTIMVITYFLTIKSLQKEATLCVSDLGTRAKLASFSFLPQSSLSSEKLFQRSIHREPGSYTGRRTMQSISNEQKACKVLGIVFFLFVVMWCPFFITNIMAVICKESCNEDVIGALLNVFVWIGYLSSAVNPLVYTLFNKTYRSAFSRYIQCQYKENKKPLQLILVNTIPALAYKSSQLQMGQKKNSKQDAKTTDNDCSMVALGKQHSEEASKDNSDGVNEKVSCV
Chain of Cytochrome P450 2D6 (P10635 whole entry): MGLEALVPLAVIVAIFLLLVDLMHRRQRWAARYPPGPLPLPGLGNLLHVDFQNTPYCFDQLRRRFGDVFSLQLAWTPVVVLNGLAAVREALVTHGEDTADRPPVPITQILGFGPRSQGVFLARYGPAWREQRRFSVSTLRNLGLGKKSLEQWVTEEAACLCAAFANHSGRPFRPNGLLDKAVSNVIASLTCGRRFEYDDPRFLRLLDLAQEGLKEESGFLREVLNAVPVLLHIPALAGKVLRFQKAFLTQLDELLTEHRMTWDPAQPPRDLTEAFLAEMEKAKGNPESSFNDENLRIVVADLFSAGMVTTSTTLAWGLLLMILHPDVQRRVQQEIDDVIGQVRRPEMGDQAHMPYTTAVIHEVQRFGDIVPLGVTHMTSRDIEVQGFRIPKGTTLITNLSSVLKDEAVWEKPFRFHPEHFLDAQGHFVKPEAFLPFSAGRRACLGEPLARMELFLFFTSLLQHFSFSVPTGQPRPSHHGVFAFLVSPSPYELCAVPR
Chain of 5-hydroxytryptamine receptor 2B (Homo sapiens) (P41595 whole entry): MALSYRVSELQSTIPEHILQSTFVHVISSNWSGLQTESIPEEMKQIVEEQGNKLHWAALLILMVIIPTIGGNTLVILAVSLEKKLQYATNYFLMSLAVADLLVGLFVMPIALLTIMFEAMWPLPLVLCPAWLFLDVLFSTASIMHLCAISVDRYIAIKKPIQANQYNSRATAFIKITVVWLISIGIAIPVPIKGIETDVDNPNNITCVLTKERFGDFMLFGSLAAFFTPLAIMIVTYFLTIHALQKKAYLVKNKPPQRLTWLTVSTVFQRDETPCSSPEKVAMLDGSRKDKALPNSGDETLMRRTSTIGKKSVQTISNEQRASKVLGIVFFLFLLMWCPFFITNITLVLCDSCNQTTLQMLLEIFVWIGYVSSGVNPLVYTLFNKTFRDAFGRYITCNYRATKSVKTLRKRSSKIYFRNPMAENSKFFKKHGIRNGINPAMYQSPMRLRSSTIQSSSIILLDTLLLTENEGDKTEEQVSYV
Chain of hERG (KCNH2) (Q12809 whole entry): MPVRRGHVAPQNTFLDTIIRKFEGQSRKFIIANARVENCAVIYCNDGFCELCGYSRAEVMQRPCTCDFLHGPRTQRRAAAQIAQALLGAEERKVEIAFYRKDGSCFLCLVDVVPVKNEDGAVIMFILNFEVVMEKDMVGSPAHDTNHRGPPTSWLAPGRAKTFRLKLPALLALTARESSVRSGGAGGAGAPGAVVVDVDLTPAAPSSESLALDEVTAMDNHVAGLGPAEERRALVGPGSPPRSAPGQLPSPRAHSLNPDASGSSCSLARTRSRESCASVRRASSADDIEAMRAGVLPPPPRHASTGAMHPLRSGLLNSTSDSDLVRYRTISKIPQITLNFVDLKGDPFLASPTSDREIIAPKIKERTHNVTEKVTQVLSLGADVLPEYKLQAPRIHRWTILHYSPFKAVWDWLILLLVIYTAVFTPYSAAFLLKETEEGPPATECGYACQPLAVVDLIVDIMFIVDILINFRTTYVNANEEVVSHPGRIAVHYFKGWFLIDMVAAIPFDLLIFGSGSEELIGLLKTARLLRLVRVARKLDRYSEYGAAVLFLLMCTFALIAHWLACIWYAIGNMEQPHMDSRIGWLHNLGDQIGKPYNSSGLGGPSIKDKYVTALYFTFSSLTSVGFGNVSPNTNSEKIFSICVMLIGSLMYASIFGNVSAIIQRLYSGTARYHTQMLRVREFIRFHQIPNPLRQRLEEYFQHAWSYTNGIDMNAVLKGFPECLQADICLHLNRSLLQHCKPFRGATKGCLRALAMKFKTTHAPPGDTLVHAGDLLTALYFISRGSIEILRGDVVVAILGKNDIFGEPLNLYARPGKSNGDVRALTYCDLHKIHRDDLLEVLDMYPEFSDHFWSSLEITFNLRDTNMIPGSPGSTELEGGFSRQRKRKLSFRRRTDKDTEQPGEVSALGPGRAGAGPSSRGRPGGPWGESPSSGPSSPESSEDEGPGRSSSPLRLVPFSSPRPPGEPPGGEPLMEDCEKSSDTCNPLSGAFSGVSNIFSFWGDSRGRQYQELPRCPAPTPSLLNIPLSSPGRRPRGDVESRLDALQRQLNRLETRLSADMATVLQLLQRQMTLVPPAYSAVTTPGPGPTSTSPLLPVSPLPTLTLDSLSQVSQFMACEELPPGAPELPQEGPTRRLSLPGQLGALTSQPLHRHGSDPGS
Chain of Cytochrome P450 3A4 (P08684 whole entry): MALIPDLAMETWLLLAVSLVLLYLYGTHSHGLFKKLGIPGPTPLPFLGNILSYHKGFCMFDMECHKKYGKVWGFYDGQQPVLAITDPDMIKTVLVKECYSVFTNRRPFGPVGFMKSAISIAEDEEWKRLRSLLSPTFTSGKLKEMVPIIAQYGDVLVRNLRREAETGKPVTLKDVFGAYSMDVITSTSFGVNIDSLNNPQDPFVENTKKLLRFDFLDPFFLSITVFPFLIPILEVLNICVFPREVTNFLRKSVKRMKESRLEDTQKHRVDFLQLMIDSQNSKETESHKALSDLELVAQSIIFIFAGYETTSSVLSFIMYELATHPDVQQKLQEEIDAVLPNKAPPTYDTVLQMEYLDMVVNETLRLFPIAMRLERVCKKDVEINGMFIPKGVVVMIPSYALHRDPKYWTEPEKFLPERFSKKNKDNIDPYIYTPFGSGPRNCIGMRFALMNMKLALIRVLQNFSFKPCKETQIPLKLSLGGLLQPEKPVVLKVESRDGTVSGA

With `Cc1nc(N)[nH]c1-c1cn(S(=O)(=O)c2cccc3ccccc23)c2ccccc12.Cl` the microsomal CLint (in vitro) was 60.3 µL/min/mg, the Kb [1] was 4.8 nM and the Ki [2] was 8 nM. For the same compound, the INH (Cytochrome P450 3A4) was “Active”, the Ki [3] was 490 nM and the “inhibition (INH)” value (Cytochrome P450 2D6) was “Active”. The inhibition [4] was 10.7%, the inhibition at 1 h, 1 µM (hERG (KCNH2)) was 25.7% and the Activity [5] was “Non-Toxic”. For the same compound, the IC50 (HepG2) was 18400 nM, the Activity [6] was -2.8% and the Activity [7] was 25.7%.
